According to ChEMBL document CHEMBL1799951, “FimH antagonists for the oral treatment of urinary tract infections: from design and synthesis to in vitro and in vivo evaluation” (J Med Chem, 2010):
Values after ≈ are worked out from the molar mass of the structure shown. Blank lines part the entries; values can stand above or below the compound they belong to. Active and inactive are the calls of the source. The rule behind the calls is not given here.

How the values were obtained:
[1] = test system: Plasma; assay: AUC (0 to 24 hrs) in plasma of urinary tract infection C3H/HeN mouse model assessed as Sodium3'-Chloro-4'-(alpha-D-mannopyranosyloxy)-biphenyl-4-carboxylate level at 50 mg/kg, po administered as single dose measured after 6 hrs by LC-MS analysis; assay type: ADME, organism-based; parameters: time < 24 hr, dose 50 mg/kg, route oral; settings: in vivo
Procedure, shortened: (§1)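 Female C3H/HeN mice (19-25 g) given a single 50 mg/kg oral dose by gavage. Compound dissolved in DMSO, then diluted in 1% Tween-80/PBS to a suspension. Blood and urine (10 μL) sampled at 6 min, 30 min, 1, 2, 4, 6, 8 and 24 h. Proteins precipitated with methanol, then LC-MS; for the prodrug, both ester and carboxylate metabolite measured; n=6.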

[2] = biological target: Type 1 fimbrin D-mannose specific adhesin (Escherichia coli K-12, UniProt P08191); assay: Competitive inhibition of His-tagged FimH carbohydrate recognizing domain expressed in Escherichia coli HM125 using ABTS-substrate after 3 hrs by […] assay
Procedure, shortened: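 FimH-CRD-Th-6His from E. coli HM125 coated at 10 μg/mL overnight at 4 °C and blocked with 3% BSA. 4-fold compound dilutions in HEPES buffer pH 7.4 (5% DMSO) plus streptavidin-peroxidase TM-PAA polymer, 3 h at 25 °C. ABTS developed 4 min and read at 415 nm. Duplicates; heptyl mannoside reference on each plate.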

[3] = biological target: Type 1 fimbrin D-mannose specific adhesin (Escherichia coli K-12) (UniProt P08191); assay: Ratio IC50 for compound to IC50 for n-heptyl R-D-mannopyranoside for His-tagged FimH expressed in Escherichia coli HM125
Procedure, shortened: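 FimH-CRD-Th-6His (10 μg/mL) coated overnight at 4 °C in 20 mM HEPES, 150 mM NaCl, 1 mM CaCl2, pH 7.4, then blocked with 3% BSA. 4-fold compound dilutions in 5% DMSO competed with streptavidin-peroxidase TM-PAA polymer for 3 h at 25 °C. ABTS read at 415 nm, duplicates. IC50 divided by the IC50 of the heptyl mannoside reference run on the same plate.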

[4] = Lipophilicity, log D at pH 7.4 by miniatured shake flask method; assay type: physicochemical; settings: buffer
Procedure, shortened: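 Octanol-saturated 0.1 M phosphate pH 7.4 containing analyte at 1 μM, overlaid with octanol at two volume ratios, three wells each. Shaken 2 h at 25 °C, then centrifuged; aqueous phase measured by LC-MS. log D computed from depletion. Accepted when the ratio means agree within 0.1.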

[5] = Permeability of the compound assessed as membrane retention by PAMPA method; assay type: ADME
Procedure, shortened: (§2)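 PAMPA with GIT-0 lipid, donor analyte 50 μM at pH 5.0, 6.2 and 7.4 in quadruplicate, 16 h undisturbed incubation. Donor and acceptor quantified by UV and LC-MS.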

[6] = Apparent permeability across human Caco2 cells after 120 mins by HPLC analysis; assay type: ADME, cell-based; settings: Caco-2
Procedure, shortened: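 Caco-2 cells at passage 60-65 seeded on Transwells and used on days 19-21 in DMEM without pyruvate/phenol red. Only monolayers with TEER >300 Ωcm2 before and after were kept. Apical dosing from 10 mM stock, shaken at 250 rpm. Basolateral samples at 5-120 min by HPLC; Papp = (dQ/dt)/(A·c0). Triplicates.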

[7] = Thermodynamic solubility of the compound at pH 6.5 after 24 hrs by LC-MS analysis; assay type: physicochemical; settings: buffer, read-out: Therm_solubility
Procedure, shortened: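 1 mg solid in 250 μL 50 mM phosphate pH 6.5, sonicated 15 min, shaken 2 h at 25 °C, left 24 h. pH measured, then filtered and diluted; concentration determined by LC-MS.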

[8] = Stability of the compound in simulated gastrointestinal fluid assessed as compound remaining after 2 hrs by LC-MS analysis; assay type: physicochemical; settings: read-out: Stability
[9] = Stability of the compound in simulated intestinal fluid assessed as compound remaining after 2 hrs by LC-MS analysis; assay type: physicochemical; settings: read-out: Stability
Procedure, shortened: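 Simulated intestinal fluid (phosphate, NaOH, pancreatin, pH 6) at 37 °C, compound at 10 μM, 500 rpm. Samples at 0-120 min MeCN-quenched; LC-MS as % remaining versus initial.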

[10] = test system: Liver; assay: Metabolic stability of the compound in mouse liver microsomes assessed as degradation by carboxylesterase at 2 uM by LC-MS analysis; assay type: ADME, Microsome
Procedure, shortened: (§3)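 Pooled male mouse liver microsomes (0.25 mg/mL) with 2 μM compound in 0.1 M TRIS pH 7.4 and 2 mM MgCl2 at 37 °C. Samples at 0, 1, 3, 6 and 15 min quenched in cold MeCN; LC-MS as % remaining. The inhibitor arm used microsomes pre-incubated 5 min with 1 mM BNPP.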

[11] = test system: Liver; assay: Metabolic stability of the compound in mouse liver microsomes assessed as degradation by carboxylesterase at 2 uM by LC-MS analysis in presence of CES inhibitor BNPP; assay type: ADME, Microsome; procedure, shortened: as §3
[12] = Plasma protein binding in human by miniatured equilibrium dialysis method; assay type: ADME, cell-free; settings: read-out: PPB (converted)
Procedure, shortened: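 Human plasma adjusted to pH 7.5 with analyte at 10 μM, dialysed against 0.1 M phosphate pH 7.5 (MWCO 12-14 K) for 5 h at 37 °C in triplicate. Compartments MeCN-precipitated and measured by LC-MS; fb = 1 − cbuffer/cplasma.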

[13] = AUC (0 to 24 hrs) in plasma of urinary tract infection C3H/HeN mouse model at 50 mg/kg, po administered as single dose measured after 6 hrs by LC-MS analysis; assay type: ADME, organism-based; parameters: time < 24 hr, dose 50 mg/kg, route oral; procedure, shortened: as §1
[14] = AUC (0 to 24 hrs) in urine of urinary tract infection C3H/HeN mouse model at 50 mg/kg, po administered as single dose measured after 6 hrs by LC-MS analysis; assay type: ADME, organism-based; parameters: time < 24 hr, dose 50 mg/kg, route oral
Procedure, shortened: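 Female C3H/HeN mice (19-25 g) gavaged once at 50 mg/kg. Compound dissolved in DMSO and diluted in 1% Tween-80/PBS as a suspension, or given in 200 μL PBS. Blood and urine sampled at 6 min to 24 h, methanol-precipitated, and analysed by LC-MS. For the prodrug, both parent and carboxylate metabolite were measured.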

[15] = AUC (0 to 24 hrs) in urine of urinary tract infection C3H/HeN mouse model assessed as Sodium3'-Chloro-4'-(alpha-D-mannopyranosyloxy)-biphenyl-4-carboxylate level at 50 mg/kg, po administered as single dose measured after 6 hrs by LC-MS analysis; assay type: ADME, organism-based; parameters: time < 24 hr, dose 50 mg/kg, route oral; settings: in vivo; procedure, shortened: as §1
[16] = biological target: Mannose-binding protein C (Homo sapiens) (UniProt P11226); assay: Binding affinity to MBP at 1 mM
Procedure, shortened: (§4)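 FimH-CRD (10 μg/mL), DC-SIGN-CRD-Fc (2.5 μg/mL) or MBP (10 μg/mL) coated overnight at 4 °C in 20 mM HEPES pH 7.4, 150 mM NaCl, 10 mM CaCl2. Competition against streptavidin-peroxidase TM-PAA polymer as in the FimH ELISA, test compounds at 1 mM. D-mannose at 50 mM as positive control.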

[17] = biological target: T1, CD209 antigen (Homo sapiens) (UniProt Q9NNX6); assay: Binding affinity to Fc-IgG-tagged DC-SIGN carbohydrate recognizing domain at 1 mM; procedure, shortened: as §4
T1 sequence (whole entry): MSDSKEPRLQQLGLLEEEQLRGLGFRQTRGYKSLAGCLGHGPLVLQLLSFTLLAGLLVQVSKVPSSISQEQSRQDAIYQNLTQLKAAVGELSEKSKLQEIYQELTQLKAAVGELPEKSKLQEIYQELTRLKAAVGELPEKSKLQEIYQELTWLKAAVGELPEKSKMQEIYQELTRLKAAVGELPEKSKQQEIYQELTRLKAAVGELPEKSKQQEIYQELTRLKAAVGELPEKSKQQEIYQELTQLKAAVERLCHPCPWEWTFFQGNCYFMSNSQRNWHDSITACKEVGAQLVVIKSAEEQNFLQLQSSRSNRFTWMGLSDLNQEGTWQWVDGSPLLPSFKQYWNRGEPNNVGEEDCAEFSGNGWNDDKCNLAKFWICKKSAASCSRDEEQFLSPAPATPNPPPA

[18] = Dissociation constant, pKa of the compound by NMR spectrometric analysis; assay type: physicochemical
[19] = Permeability coefficient, log Pe of the compound by PAMPA method; assay type: ADME; procedure, shortened: as §2
[20] = Cmax in plasma of urinary tract infection C3H/HeN mouse model at 50 mg/kg, iv administered as single dose measured after 6 hrs by LC-MS analysis; assay type: ADME, organism-based; parameters: dose 50 mg/kg, route intravenous
Procedure, shortened: (§5)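 Female C3H/HeN mice (19-25 g) dosed once iv at 50 mg/kg in 100 μL PBS via tail vein. Blood and urine (10 μL) sampled at 6 min, 30 min, 1, 2, 4, 6, 8 and 24 h. Proteins precipitated with methanol, centrifuged, and supernatant quantified by LC-MS.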

[21] = Cmax in urine of urinary tract infection C3H/HeN mouse model at 50 mg/kg, iv administered as single dose measured after 6 hrs by LC-MS analysis; assay type: ADME, organism-based; parameters: dose 50 mg/kg, route intravenous; procedure, shortened: as §5
[22] = AUC (0 to 24 hrs) in plasma of urinary tract infection C3H/HeN mouse model at 50 mg/kg, iv administered as single dose measured after 6 hrs by LC-MS analysis; assay type: ADME, organism-based; parameters: time < 24 hr, dose 50 mg/kg, route intravenous; procedure, shortened: as §5
[23] = AUC (0 to 24 hrs) in urine of urinary tract infection C3H/HeN mouse model at 50 mg/kg, iv administered as single dose measured after 6 hrs by LC-MS analysis; assay type: ADME, organism-based; parameters: time < 24 hr, dose 50 mg/kg, route intravenous; procedure, shortened: as §5
[24] = Plasma protein binding […] by LC-MS analysis; assay type: ADME, cell-free; settings: read-out: PPB (converted)
[25] = test system: Escherichia coli; assay: Antibacterial activity against Escherichia coli […] infected in urinary tract infection C3H/HeN mouse model assessed as log reduction in bacterial CFU in urine of mouse at 50 mg/kg, iv administered as single dose 1 hr before infection and measured after 3 hrs post infection; assay type: functional
Procedure, shortened: (§6)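 Female C3H/HeN mice dosed iv into the tail vein in 100 μL PBS, then infected transurethrally under isoflurane with 50 μL UPEC UTI89 (~10^9–10^10 CFU/mL; LB 24 h static 37 °C, PBS-washed). Six mice per group, killed 3 h post-inoculation. Urine, bladder and kidneys plated on EMB agar. Log CFU reduction taken against the 3 h untreated control baseline; Mann-Whitney test.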

[26] = test system: Escherichia coli; assay: Antibacterial activity against Escherichia coli […] infected in urinary tract infection C3H/HeN mouse model assessed as log reduction in bacterial CFU in bladder of mouse at 50 mg/kg, iv administered as single dose 1 hr before infection and measured after 3 hrs post infection; assay type: functional; procedure, shortened: as §6
[27] = test system: Escherichia coli; assay: Antibacterial activity against Escherichia coli […] infected in urinary tract infection C3H/HeN mouse model assessed as log reduction in bacterial count in kidney of mouse at 50 mg/kg, iv administered as single dose 1 hr before infection and measured after 3 hrs post infection; assay type: functional, organism-based; parameters: dose 50 mg/kg
Procedure, shortened: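 Female C3H/HeN mice given antagonist iv (100 μL PBS, tail vein) or po as suspension, then infected. Infection: isoflurane anaesthesia, bladder emptied, 50 μL UTI89 at about 10^9-10^10 CFU/mL via transurethral catheter. Six mice per group, killed 3 h post-inoculation. Kidneys plated on EMB agar. Reduction taken against the 3 h untreated control mean; Mann-Whitney test.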

[28] = test system: Liver; assay: Metabolic stability of the compound in mouse liver microsomes assessed as Cyp 450-mediated degradation at 2 uM after 30 mins by LC-MS analysis in presence of NADPH; settings: 0.5 h
[29] = test system: Escherichia coli; assay: Antibacterial activity against Escherichia coli […] infected in urinary tract infection C3H/HeN mouse model assessed as reduction in bacterial count in kidney of mouse at 50 mg/kg, iv administered as single dose 1 hr before infection and measured after 3 hrs post infection

Chain of Type 1 fimbrin D-mannose specific adhesin (Escherichia coli K-12) (P08191 whole entry): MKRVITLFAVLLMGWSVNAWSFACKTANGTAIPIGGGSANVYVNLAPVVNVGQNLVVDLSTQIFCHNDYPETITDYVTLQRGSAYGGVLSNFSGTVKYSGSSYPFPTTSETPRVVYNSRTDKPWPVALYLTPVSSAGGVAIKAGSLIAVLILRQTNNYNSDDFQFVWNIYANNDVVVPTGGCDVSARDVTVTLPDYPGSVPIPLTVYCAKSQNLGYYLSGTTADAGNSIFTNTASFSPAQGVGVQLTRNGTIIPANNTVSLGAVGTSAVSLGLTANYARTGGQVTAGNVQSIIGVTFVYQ
Chain of Type 1 fimbrin D-mannose specific adhesin (P08191 whole entry, the tested form may be a part): as the sequence (P08191 whole entry) above
Chain of Mannose-binding protein C (Homo sapiens) (P11226 whole entry): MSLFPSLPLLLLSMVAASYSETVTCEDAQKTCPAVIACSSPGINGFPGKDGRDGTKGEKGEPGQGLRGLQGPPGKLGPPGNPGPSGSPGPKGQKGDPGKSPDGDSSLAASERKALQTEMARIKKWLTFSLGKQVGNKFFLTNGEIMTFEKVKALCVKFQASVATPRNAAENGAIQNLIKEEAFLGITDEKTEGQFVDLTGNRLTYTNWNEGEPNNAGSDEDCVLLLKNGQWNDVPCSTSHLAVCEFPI

- AUC [1]: 2100 ng·h/mL
- IC50 [2]: 4.8 nM
- Ratio IC50 [3]: 0.06
- logD [4]: 2.32
- permeability [5]: 41%
- Papp at 2 h [6]: 2.05 ×10⁻⁶ cm/s
- solubility thermodynamic at 24 h [7]: 11.9 µg/mL (≈ 28 µM)
- remaining at 2 h [8]: 80%
- remaining at 2 h [9]: 80%
- Stability [10]: Unstable
- Stability [11]: Stable
- fraction unbound [12]: 0.06
- AUC(0-t) at 24 h [13]: 1020 ng·h/mL
- AUC(0-t) at 24 h [14]: 1890 ng·h/mL
- AUC [15]: 21690 ng·h/mL
SMILES: COC(=O)c1ccc(-c2ccc(O[C@H]3O[C@H](CO)[C@@H](O)[C@H](O)[C@@H]3O)c(Cl)c2)cc1

- IC50 [2]: 17.1 nM
- Ratio IC50 [3]: 0.15
- Activity [16]: inactive
- Activity [17]: inactive
- pKa [18]: 3.88
- permeability [19]: impermeable
- solubility thermodynamic at 24 h [7]: > 3000 µg/mL
- fraction unbound [12]: 0.27
- Cmax [20]: 34.4 µg/mL
- Cmax [21]: 510 µg/mL
- AUC(0-t) at 24 h [22]: 19300 ng·h/mL
- AUC(0-t) at 24 h [23]: 140000 ng·h/mL
- fraction unbound [24]: 0.27
- Stability [28]: Stable
SMILES: O=C([O-])c1ccc(-c2ccc(O[C@H]3O[C@H](CO)[C@@H](O)[C@H](O)[C@@H]3O)cc2)cc1.[Na+]
- FC [25]: >2
- FC [26]: 4.5
- Activity [27]: Active
- Activity [29]: Active
